Only some compounds are listed: those with a hit (about 2.3% of all), similar ones and a draw of the others.
TROY signal inh = inhibitors of TROY-dependent NF-kB signaling. Q293 LMP1-TROYcd NF-kB luciferase reporter, 4 h. 360,000 compounds, 0.98% hits. AID 1347056. inhibition, % at 10 µM;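 active = compounds whose plate-normalised and pattern-corrected inhibition of the luciferase reporter signal at the single screening dose is 50% or more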
EWS-Fli inh = blocks EWS/Fli oncoprotein-driven transcription | 350,000 compounds, 0.67% hits | AID 651661 | A673 NR0B1-luciferase reporter, viability-normalised | inhibition, % at 12.6 µM;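 active = mean inhibition of at least 50% after viability correction, with every replicate also passing that limit; inconclusive = mean reaches 50% but only one of two replicates passes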;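 also: firefly luciferase signal divided by Alamar Blue viability fluorescence both relative to DMSO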
FN deposition inh = fibronectin deposition inhibition; AH1F fibroblasts, Alexa488-fibronectin deposition fluorescence, overnight; inhibition, % at 12.6 µM; 350,000 compounds, 0.086% hits;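 active = mean inhibition across replicates of 30% or more, regardless of how many single replicates reach that level; inconclusive = mean under 30% yet at least half of replicates reach 30%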;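 also: positive control wells lacked labelled fibronectin entirely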
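Material – AH1F fibroblast monolayer, labelled fibronectin deposition · Reagent – labelled fibronectin 24 nM · Timing – 1 h adhesion, overnight exposure · Measured by – fluorescence at 485 nm excitation, 525 nm emission · Read-out – inhibition of fibronectin deposition signal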
TWEAK-Fn14 inh = blocks TWEAK-Fn14 interaction in a reporter cell assay; inhibition, % at 10 µM; 360,000 compounds, 2% hits; TWEAK-stimulated Fn14 reporter cells, luciferase luminescence, 8 h; in the data active = inhibition above about 50%
Xi reactivation = X-chromosome reactivation activator; 360,000 compounds, 0.055% hits; XiGFP mouse fibroblasts, % GFP-positive cells imaging, 3 d; cells co-treated with 5-aza-dC sensitizer; scaled so ellipticine positive control = 100%; activation, % at 7.58 µM;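 active = mean normalized replicate activation at least 10% and every replicate at or above 10%; inconclusive = only one of the two criteria met; inactive = mean below 10% and not all replicates reach 10%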;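 also: 0% = median of on-plate neutral control wells and 100% = ellipticine 6 µM median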
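System: 68-5-11 XiGFP fibroblast line; Timing: 3 days compound exposure; Compound dosing: one concentration, pinned; Benchmarks: positive control ellipticine, 6 µM final; Buffer or medium: DMEM containing 5-aza-dC.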
LGR2 antag = Drosophila LGR2 receptor signaling inhibition. HEK293 LGR2, CRE-luciferase, bursicon-stimulated, 4 h. inhibition, % at 9.99 µM. 380,000 compounds, 0.35% hits;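 active = drop in luminescence signal, shown as inhibition above about 50% in the replicate tests, limit read from the data, passing the limit was not always enough; inconclusive = probably only some replicates passing the limit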;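 also: agonist challenge used bursicon conditioned medium at about half maximal strength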
The depositor's hits bear a star.

What do the screens show for `O=C(C[C@@H]1CC[C@H]2[C@@H](COC[C@@H](O)CN2Cc2ccc(C(F)(F)F)cc2)O1)NCCc1ccccc1`?
FN deposition inh: -13; Xi reactivation: 0; LGR2 antag: -3

Results for O=c1[nH]c(C2CCN(S(=O)(=O)c3ccc4c(c3)OCCO4)CC2)nc2c1nnn2Cc1c(F)cccc1Cl ?
TROY signal inh: 24; EWS-Fli inh: 5; FN deposition inh: 14; TWEAK-Fn14 inh: 55*; Xi reactivation: 0; LGR2 antag: -17

Results for COc1ccc(-c2ccc3c(c2)O[C@@H](CN(C)Cc2cccnc2)[C@H](C)CN([C@H](C)CO)S3(=O)=O)cc1 ?
EWS-Fli inh: 21; Xi reactivation: 0; LGR2 antag: 12

How did Cc1ccc2nc(-c3ccc(NC(=O)C4CCCO4)cc3)[nH]c2c1 (stereo unspecified) do in these assays?
TROY signal inh: 44; TWEAK-Fn14 inh: 70*; LGR2 antag: 60*

How did Cc1ccc(C(=O)Nc2sc3c(c2C(=O)O)CCCCC3)o1 do in these assays?
TROY signal inh: -31; TWEAK-Fn14 inh: 65*; LGR2 antag: -9

How did CSc1n[nH]c2nc3c(c(=O)n12)C1(CCCCC1)Cc1ccccc1-3 do in these assays?
TROY signal inh: 18; EWS-Fli inh: -6; FN deposition inh: -4; TWEAK-Fn14 inh: 8; Xi reactivation: 10; LGR2 antag: 35

What do the screens show for `CCCN1[C@H](C(=O)OC)[C@@H](CO)[C@@H]2Cn3c(ccc(-c4cccc(C(=O)N(C)C)c4)c3=O)[C@@H]21`?
EWS-Fli inh: -4; Xi reactivation: 0; LGR2 antag: -4

What do the screens show for `CC(=O)n1cc(N(C(=O)CCl)c2ccc([N+](=O)[O-])cc2)c2ccccc21`?
TROY signal inh: 5; EWS-Fli inh: 56*; FN deposition inh: -4; TWEAK-Fn14 inh: 37; Xi reactivation: 0; LGR2 antag: -10

Results for Cc1cc(C)cc(Oc2ccc(-c3nnc(-c4ccccc4)o3)cc2[N+](=O)[O-])c1 ?
TROY signal inh: 87*; EWS-Fli inh: 3; FN deposition inh: 0; TWEAK-Fn14 inh: 101*; Xi reactivation: 1

What do the screens show for `O=C(OCCN1C(=O)c2cccc3c(N4CCOCC4)ccc(c23)C1=O)c1ccccc1Cl`?
TROY signal inh: 73*; FN deposition inh: -2; TWEAK-Fn14 inh: 104*; Xi reactivation: 1; LGR2 antag: 76*

Results for CC1C(=O)N(Cc2cn(CCC3OCCCO3)nn2)CCS(=O)(=O)N1Cc1ccc(-c2ccc(Cl)c(Cl)c2)cc1 (stereo unspecified) ?
TROY signal inh: 45; EWS-Fli inh: 6; FN deposition inh: 7; TWEAK-Fn14 inh: 71*; Xi reactivation: 0; LGR2 antag: 35

What do the screens show for `CCCNC(=O)C[C@@H]1CC[C@@H]2[C@H](COC[C@H](O)CN2C(=O)CC)O1`?
FN deposition inh: -3; Xi reactivation: 0; LGR2 antag: 4

What do the screens show for `CO[C@H]1CN(C)C(=O)c2ccc(NC(=O)c3ccc4c(c3)OCO4)cc2OC[C@@H](C)NC[C@H]1C`?
EWS-Fli inh: -4; FN deposition inh: 11; Xi reactivation: 0; LGR2 antag: 17

What do the screens show for `C[C@@H]1CN([C@@H](C)CO)C(=O)c2cc(NC(=O)Nc3ccc(C(F)(F)F)cc3)ccc2O[C@H]1CN(C)C`?
EWS-Fli inh: -5; FN deposition inh: -9; Xi reactivation: -1; LGR2 antag: -35

Results for CC(C)(C)c1ccc(C(=O)Nc2cccc3c(=O)[nH][nH]c(=O)c23)cc1 ?
TROY signal inh: 53*; TWEAK-Fn14 inh: 80*; Xi reactivation: 0; LGR2 antag: 25

What do the screens show for `CC1=CC(=O)C=C(C)C1=NOS(=O)(=O)c1ccccc1`?
TROY signal inh: 42; TWEAK-Fn14 inh: 47; LGR2 antag: -4

How did CN1C(=O)c2cc(NC(=O)C3CC3)ccc2OC[C@H]2O[C@H](CC(=O)NCc3ccccc3F)CC[C@H]21 do in these assays?
EWS-Fli inh: -3; FN deposition inh: -5; Xi reactivation: 0; LGR2 antag: 12

What do the screens show for `O=C1C=C(O)c2c(O)cc(O)c(O)c2C1=O`?
TROY signal inh: 6; EWS-Fli inh: -10; TWEAK-Fn14 inh: 70*; LGR2 antag: -12

What do the screens show for `C[C@H](CO)N1C[C@H](C)[C@H](CN(C)C(=O)Nc2ccc(F)cc2)Oc2c(NS(=O)(=O)c3cn(C)cn3)cccc2C1=O`?
EWS-Fli inh: 14; FN deposition inh: -2; Xi reactivation: -1; LGR2 antag: -8

Results for O=C(Nc1ccc(N2CCOCC2)cc1)c1cnccn1 ?
TROY signal inh: 60*; EWS-Fli inh: 57*; FN deposition inh: -4; TWEAK-Fn14 inh: 81*; Xi reactivation: 0; LGR2 antag: 70*

How did COc1cccc(C(=O)Nc2ccc3c(c2)OC[C@@H](C)N(CC2CC2)C[C@H](C)[C@H](OC)CN(C)C3=O)c1 do in these assays?
EWS-Fli inh: 3; FN deposition inh: 0; Xi reactivation: 0; LGR2 antag: inconclusive

Results for CCCC(=O)OCCNc1cc(Sc2nccn2C)c2nonc2c1[N+](=O)[O-] ?
TROY signal inh: 18; FN deposition inh: 12; TWEAK-Fn14 inh: 42; Xi reactivation: 23*; LGR2 antag: 42

How did Cn1ncc2c(O/N=C(\N)c3ccc(C(C)(C)C)cc3)ncnc21 do in these assays?
TROY signal inh: 32; TWEAK-Fn14 inh: 100*

How did O=C(Nc1cc(Cl)ccc1O)c1snnc1-c1ccccc1 do in these assays?
TROY signal inh: 55*; FN deposition inh: 1; TWEAK-Fn14 inh: 9

How did COc1ccc(Cl)cc1NC(=O)c1cnc2sccn2c1=O do in these assays?
TROY signal inh: -64; EWS-Fli inh: -32; FN deposition inh: -5; TWEAK-Fn14 inh: -9; Xi reactivation: 0; LGR2 antag: 7

How did O=S(=O)(Nc1ccc2c(c1)OCCO2)c1cccc2nsnc12 do in these assays?
TROY signal inh: 84*; TWEAK-Fn14 inh: 95*; LGR2 antag: 5

Results for COc1ccc(Nc2nc3ccc(OC)cc3s2)cc1 ?
TROY signal inh: -61; EWS-Fli inh: -50; TWEAK-Fn14 inh: -45; Xi reactivation: 0; LGR2 antag: -118

What do the screens show for `Cc1ccc(C(=O)NC(=C(Cl)Cl)S(=O)(=O)c2ccc(C)cc2)cc1`?
TROY signal inh: -35; FN deposition inh: 5; TWEAK-Fn14 inh: 54*; LGR2 antag: -5

How did CCn1nnnc1SCC(=O)N1c2ccccc2Sc2ccccc21 do in these assays?
TROY signal inh: 35; TWEAK-Fn14 inh: 63*

High-throughput results: PubChem BioAssay, several laboratories
